Test results: ChEMBL document CHEMBL1125745, “Unsaturated and carbocyclic nucleoside analogues: synthesis, antitumor, and antiviral activity” (J Med Chem, 1991)

Experiments:
[1] = Cytotoxicity was evaluated against low malignancy line at 250 ug/disk.; format: functional
In short: (§1)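 Disk zone assay: analogue dilutions on 6.5 mm paper disks were placed on dishes with a 0.8% agar bottom layer and a 0.44% soft-agar top layer of tumor cells (≤1 × 10^5/plate) in Fishers-CMRL-1066 with 12% horse serum. Plates were incubated 6-10 days and the inhibition zone was measured by microscope; 200 zone units = 6 mm.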

L1210 [2] = experiment: Inhibitory activity against murine leukemia L1210 cells; format: functional, cell-based; conditions: Mus musculus
Mus musculus [3] = species: Mus musculus; experiment: Concentration that reduces Rauscher murine leukemia virus titer by 50%; format: functional, organism-based
In short: (§2)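 SC-1 cells (1 × 10^4/well) were pretreated with polybrene, infected 2 h at 37 °C with F-MuLV or R-MuLV in EMEM-5 with 8 µg/mL polybrene, washed, and refed with analogue for 72 h. They were then UV-irradiated and overlaid with XC cells (2 × 10^5) for 48 h, fixed and stained with crystal violet. Multinucleated cells were counted and EC50 was taken by linear regression versus untreated cultures.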

Mus musculus [4] = species: Mus musculus; experiment: Cytotoxicity was evaluated; format: functional
In short: (§3)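 SC-1 cells (1 × 10^4 cells/mL) were seeded, incubated overnight at 37 °C, refed with EMEM-10 and given diluted analogue in triplicate for 72 h at 37 °C. Cells were trypsinized and counted in a Coulter counter. The mean of three wells gave percent of control count, and IC50 was calculated by linear regression.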

PO3 [5] = experiment: Cytotoxicity was evaluated against PO3 cell line at 250 ug/disk.; format: functional, Mus musculus; in short: as §1
L1210 [6] = experiment: Cytotoxicity was evaluated against L1210 leukemia cell line at 250 ug/disk.; format: functional, Mus musculus; in short: as §1
[7] = Selectivity index which is the ratio of IC50 to EC50 of R-MuLV.; format: functional
Mus musculus [8] = species: Mus musculus; experiment: Concentration that reduces Friend murine leukemia virus titer by 50%; format: functional, organism-based; in short: as §2
[9] = Selectivity index is the ratio of IC50 to EC50 of F-MuLV.; format: functional
MC-38 [10] = experiment: Cytotoxicity was evaluated against C38 solid tumor of mouse at 500 ug/disk.; format: functional; parameters: unit not given beside the values; in short: as §1
[11] = Cytotoxicity was evaluated against low malignancy line at 500 ug/disk.; format: functional; in short: as §1
L1210 [12] = experiment: Cytotoxicity was evaluated against L1210 leukemia cell line at 1000 ug/disk.; format: functional, Mus musculus; in short: as §1
Homo sapiens [13] = species: Homo sapiens; experiment: Cytotoxicity was evaluated against C116 human solid tumor at 500 ug/disk.; format: functional; in short: as §1
Mus musculus [14] = species: Mus musculus; experiment: (§4) Inhibition of incorporation of labeled precursor into macromolecules of noninfected SC-1 cells with the compound at a concentration 100 uM determined against thymidine; format: functional
In short: (§5)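 Noninfected SC-1 cells were incubated with analogue as in the cytotoxicity setup, and [3H]thymidine, [3H]uridine or [3H]leucine was added. After 4 h, wells were washed with ice-cold PBS and cells were lysed in 1% SDS, 0.01 M EDTA, 0.01 M Tris pH 7.7. Lysates were dried on glass-fiber filters, and label is expressed as percent of incorporation in untreated cells.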

Mus musculus [15] = species: Mus musculus; experiment: (§6) Inhibition of incorporation of labeled precursor into macromolecules of noninfected SC-1 cells with the compound at a concentration 300 uM determined against leucine.; format: functional
In short: (§7)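 SC-1 cells seeded in 24-well trays at 1 × 10^4 cells/mL, incubated overnight at 37 °C, then exposed to analogue for 72 h at 37 °C. Labeled thymidine (2.5 µCi), [3H-5,6]uridine or [3H-4,5]leucine was added. After 4 h, cells were washed with cold PBS, lysed in 1% SDS/0.01 M EDTA/0.01 M Tris pH 7.7, and lysates were dried on GF/B filters. Result given as % of untreated incorporation.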

Mus musculus [16] = species: Mus musculus; experiment: (§8) Inhibition of incorporation of labeled precursor into macromolecules of noninfected SC-1 cells with the compound at a concentration 100 uM determined against leucine.; format: functional; in short: as §5
Mus musculus [17] = species: Mus musculus; experiment: Cytotoxicity was evaluated and represented as IC50.; format: functional; in short: as §3
Mus musculus [18] = species: Mus musculus; experiment: (§9) Inhibition of incorporation of labeled precursor into macromolecules of noninfected SC-1 cells with the compound at a concentration 300 uM determined against thymidine; format: functional; in short: as §7
Mus musculus [19] = species: Mus musculus; experiment: (§10) Inhibition of incorporation of labeled precursor into macromolecules of noninfected SC-1 cells with the compound at a concentration 300 uM determined against uridine.; format: functional; in short: as §7
Mus musculus [20] = species: Mus musculus; experiment: (§11) Inhibition of incorporation of labeled precursor into macromolecules of noninfected SC-1 cells with the compound at a concentration 100 uM determined against uridine.; format: functional; in short: as §5
L1210 [21] = experiment: Cytotoxicity was evaluated against L1210 leukemia cell line at 500 ug/disk.; format: functional, Mus musculus; in short: as §1
PO3 [22] = experiment: Cytotoxicity was evaluated against PO3 cell line at 1000 ug/disk.
Homo sapiens [23] = species: Homo sapiens; experiment: Cytotoxicity was evaluated against PO1 human solid tumor at 500 ug/disk.; format: functional; in short: as §1
[24] = Cytotoxicity was evaluated against CO9 solid tumor of mouse at 500 ug/disk.; format: functional; in short: as §1
[25] = as §4; format: functional; in short: as §5
[26] = as §6; format: functional; in short: as §7
[27] = as §8; format: functional; in short: as §5
[28] = as §9; format: functional; in short: as §7
[29] = as §10; format: functional; in short: as §7
[30] = as §11; format: functional; in short: as §5
MC-38 [31] = experiment: Cytotoxicity was evaluated against C38 solid tumor of mouse at 1000 ug/disk.; format: functional; in short: as §1
PO3 [32] = experiment: Cytotoxicity was evaluated against PO3 cell line at 1000 ug/disk.; format: functional, Mus musculus; in short: as §1
Homo sapiens [33] = species: Homo sapiens; experiment: Cytotoxicity was evaluated against C116 human solid tumor at 1000 ug/disk.; format: functional; in short: as §1
[34] = Cytotoxicity was evaluated against low malignancy line at 1000 ug/disk.; format: functional; in short: as §1

SMILES	IC50 (L1210 [2]) [µM]	EC50 (Mus musculus [3]) [µM]	IC50 (Mus musculus [4]) [µM]	SI [7]	EC50 (Mus musculus [8]) [µM]	SI [9]	other results
Nc1ncnc2c1ncn2C/C=C\CO	490	124	> 300	> 2.4	175	> 1.7	Cytotoxicity [1]: 240; Cytotoxicity (PO3 [5]): 260; Cytotoxicity (L1210 [6]): 200
Nc1ncnc2c1ncn2/C=C\CCO	200	160	> 300	> 1.9	194	> 1.6	–
NC1=NC(N)c2c(ncn2C=C=CCO)N1 (centres undefined)	60	118	255	2.2	118	2.2	Cytotoxicity (MC-38 [10]): 180; Cytotoxicity [11]: 40; Cytotoxicity (L1210 [12]): 150; Cytotoxicity (Homo sapiens [13]): 200
Cc1cn([C@H]2C[C@H](N=[N+]=[N-])[C@@H](CO)O2)c(=O)[nH]c1=O [ZIDOVUDINE]	–	0.046	594	12900	0.035	17000	–
Nc1ncnc2c1ncn2/C=C/CCO	100	181	304	1.7	127	2.4	–
Nc1nc(O)c2ncn(C/C=C\CO)c2n1	680	–	–	–	–	–	–
Nc1ncnc2c1ncn2CCCCCl	> 440	–	–	–	–	–	–
Nc1ncnc2c1ncn2CC#CCO	490	156	–	2.6	245	1.7	Precursor inhibition (Mus musculus [14]): 60%; Precursor inhibition (Mus musculus [15]): 75%; Precursor inhibition (Mus musculus [16]): 88%; IC50 (Mus musculus [17]): 407 µM; Precursor inhibition (Mus musculus [18]): 36%; Precursor inhibition (Mus musculus [19]): 66%; Precursor inhibition (Mus musculus [20]): 67%
Nc1ncnc2c1ncn2C/C=C/CCl	45	–	–	–	–	–	Cytotoxicity (MC-38 [10]): 600; Cytotoxicity (L1210 [21]): 630; Cytotoxicity [11]: 400
N=c1ncn2c3c1ncn3CC=CC2	> 1000	–	–	–	–	–	–
Nc1ccn(C/C=C/CCl)c(=O)n1	50	–	–	–	–	–	Cytotoxicity (L1210 [21]): 520; Cytotoxicity [11]: 370; Cytotoxicity (PO3 [22]): 550
NC1=NC(N)c2c(ncn2CC#CCO)N1 (centres undefined)	200	–	–	–	–	–	–
Cc1cn(C/C=C\CCl)c(=O)[nH]c1=O	46	–	–	–	–	–	Cytotoxicity (L1210 [21]): 610; Cytotoxicity [11]: 400; Cytotoxicity (Homo sapiens [23]): 550; Cytotoxicity [24]: 320
O=c1[nH]c(=O)n2c3c1ncn3CC=CC2	> 1000	–	–	–	–	–	–
Nc1ncnc2c1ncn2C=C=CCO	150	87.3	168	1.9	124	1.4	Precursor inhibition [25]: 80%; Precursor inhibition [26]: 79%; Precursor inhibition [27]: 94%; Precursor inhibition [28]: 46%; Precursor inhibition [29]: 105%; Cytotoxicity (PO3 [22]): 0; Precursor inhibition [30]: 107%; Cytotoxicity (L1210 [12]): 160
Nc1ccn([C@H]2CC[C@@H](CO)O2)c(=O)n1 [ZALCITABINE]	–	13.8	> 100	> 7.3	23	> 4.4	–
Nc1ncnc2c1ncn2[C@H]1CC[C@@H](CO)O1	–	2.6	83.8	32.2	1	83.8	–
NC1=NC(Cl)c2c(ncn2CC#CCCl)N1 (centres undefined)	39	–	–	–	–	–	–
Nc1ncnc2c1ncn2C1C=CCO1 (centres undefined)	> 500	–	–	–	–	–	Cytotoxicity (MC-38 [31]): 400; Cytotoxicity (PO3 [32]): 320; Cytotoxicity (Homo sapiens [33]): 460; Cytotoxicity [34]: 500; Cytotoxicity (L1210 [12]): 520
Nc1ncnc2c1ncn2C/C=C/CO	125	–	–	–	–	–	–
Cc1cn(C/C=C\CO)c(=O)[nH]c1=O	> 1000	–	–	–	–	–	–
